Assay results from ChEMBL document CHEMBL2163291, “Synthesis of pyrazole peptidomimetics and their inhibition against A549 lung cancer cells” (Bioorg Med Chem Lett, 2012).
The source made the active and inactive calls. The calls are words filed in the database; no cut-off is given here.

Legend:
A549 [1] = test: Cell cycle arrest in human A549 cells assessed as accumulation at G2 phase at 80 uM after 48 hrs by FACS flow cytometry (reference value: 9.39 %); type: functional
A549 [2] = test: Induction of apoptosis in human A549 cells assessed as chromatin condensation at 80 uM after 48 hrs by Hoechst 33258 staining-based fluorescent microscopy; type: functional, cell-based
Procedure, shortened: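 A549 cells were exposed to compound at 80 µM for 48 h, then stained with Hoechst 33258. Nuclei were examined by fluorescence microscopy for chromatin condensation and apoptotic bodies, against an untreated control group.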

A549 [3] = test: Cytotoxicity against human A549 cells assessed cell viability after 48 hrs by SRB assay; type: functional, cell-based; conditions: for IC50: A549, 48 h
Procedure, shortened: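 A549 cells were treated for 48 h and net growth was measured by sulforhodamine B colorimetric assay. IC50 is the concentration causing a 50% decrease in net cell growth. Test levels were 40, 60 and 80 µM.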

A549 [4] = test: Induction of necrosis in human A549 cells at 80 uM after 48 hrs by LDH release assay; type: functional, cell-based
Procedure, shortened: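 A549 cells were treated at 80 µM, or with 0.1% DMSO or left untreated as control, for 48 h. LDH release into the cells' surroundings served as the necrosis read-out, n = 3, mean ± SE.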

A549 [5] = test: Cell cycle arrest in human A549 cells assessed as accumulation at S phase at 80 uM after 48 hrs by FACS flow cytometry (reference value: 34.67 %); type: functional
A549 [6] = test: Cell cycle arrest in human A549 cells assessed as accumulation at G1 phase at 80 uM after 48 hrs by FACS flow cytometry (reference value: 55.94%); type: functional
A549 [7] = test: Induction of autophagy in human A549 cells assessed as increase in LC3-2 level at 80 uM after 48 hrs by Western blot analysis relative to beta-actin; type: functional, cell-based
Procedure, shortened: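 A549 cells were treated at 80 µM for 48 h. LC3-II protein was detected by immunoblot and normalized to β-actin, expressed as percent of control, n = 3.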

A549 [8] = test: Cytotoxicity against human A549 cells assessed as cell viability at 40 uM after 48 hrs by SRB assay; type: functional, cell-based
Procedure, shortened: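 A549 cells were treated at 40, 60 or 80 µM, or left untreated (control), for 48 h. Viability was read by sulforhodamine B colorimetric assay against untreated cells, n = 3, mean ± SE.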

CCOC(=O)[C@@H](CO)NC(=O)c1cc(-c2ccc(Cl)cc2)nn1Cc1ccccc1
Activity (A549 [1]): 0.69% | Activity (A549 [2]): Active | Activity (A549 [3]): Dose-dependent effect | IC50 (A549 [3]): 56.8 µM | Activity (A549 [4]): inactive | Activity (A549 [5]): 40.08% | Activity (A549 [6]): 59.23% | Activity (A549 [7]): Active

O=c1[nH]cc(F)c(=O)[nH]1 [FLUOROURACIL]
IC50 (A549 [3]): 4.21 µM

CCOC(=O)[C@@H](CS)NC(=O)c1cc(-c2ccc(Cl)cc2)nn1Cc1ccccc1
Activity (A549 [1]): 7.25% | Activity (A549 [2]): Active | Activity (A549 [4]): inactive | Activity (A549 [5]): 32.55% | Activity (A549 [6]): 60.2% | Activity (A549 [7]): Active

CCOC(=O)[C@@H](CO)NC(=O)c1cc(-c2ccccc2)nn1Cc1ccccc1
Activity (A549 [1]): 8.08% | Activity (A549 [2]): Active | Activity (A549 [3]): Dose-dependent effect | IC50 (A549 [3]): 56.1 µM | Activity (A549 [4]): inactive | Activity (A549 [5]): 34.44% | Activity (A549 [6]): 57.48% | Activity (A549 [7]): Active

CCOC(=O)CNC(=O)c1cc(-c2ccc(Cl)cc2)nn1Cc1ccccc1
Activity (A549 [1]): 8.57% | Activity (A549 [2]): Active | Activity (A549 [4]): inactive | Activity (A549 [5]): 34.04% | Activity (A549 [6]): 57.39% | Activity (A549 [7]): Active

CCOC(=O)[C@@H](CO)NC(=O)c1cc(-c2ccc(Cl)cc2)nn1Cc1ccc(C(C)(C)C)cc1
Activity (A549 [1]): 0.92% | Activity (A549 [2]): Active | Activity (A549 [3]): Dose-dependent effect | IC50 (A549 [3]): 38.8 µM | Activity (A549 [4]): inactive | Activity (A549 [5]): 19.53% | Activity (A549 [6]): 79.54% | Activity (A549 [8]): Active | Activity (A549 [7]): Active

CCOC(=O)[C@@H](CO)NC(=O)c1cc(-c2ccccc2)nn1Cc1ccc(C(C)(C)C)cc1
Activity (A549 [1]): 6.06% | Activity (A549 [2]): Active | Activity (A549 [3]): Dose-dependent effect | IC50 (A549 [3]): 36.1 µM | Activity (A549 [4]): inactive | Activity (A549 [5]): 21.63% | Activity (A549 [6]): 72.31% | Activity (A549 [8]): Active | Activity (A549 [7]): Active

CCOC(=O)CNC(=O)c1cc(-c2ccc(Cl)cc2)nn1Cc1ccc(C(C)(C)C)cc1
Activity (A549 [1]): 4.04% | Activity (A549 [2]): Active | Activity (A549 [3]): Dose-dependent effect | IC50 (A549 [3]): 63.4 µM | Activity (A549 [4]): inactive | Activity (A549 [5]): 19.91% | Activity (A549 [6]): 76.06% | Activity (A549 [7]): Active
